Screening data from PubChem.
KCNQ1 pot: human KCNQ1 channel potentiation or activation; CHO-K1 KCNQ1, thallium flux FluxOR fluorescence; hits give high values; P51787; 310,000 tested, 0.35% active; B-score at 10 µM; AID 2648;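 active = fluorescence ratio B-score, a plate-corrected score, at least three library SD, with initial intensity B-score within 5 SD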
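Doses: Single concentration per compound, DMSO matched to controls | Test system: KCNQ1-transfected CHO-K1 cells | Timing: 90 min dye loading and 20 min compound exposure, both at room temperature | Measured by: Kinetic FluxOR thallium fluorescence, 10-s 1-Hz baseline, 110-s post-stimulus read | Medium: Assay buffer with matched DMSO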
Kir21 inh: inhibitors of mouse Kir2.1 inward-rectifier potassium channel | P35561 | HEK293-Kir2.1, FluxOR thallium flux fluorescence; hits give low values | B-score at 10 µM | 310,000 tested, 0.85% active;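 active = fluorescence ratio B-score at or below minus 3 SD of library scores, with starting-brightness B-score within 2 SD, cut at about -4.2 in these data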;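 also: channel flux triggered by added potassium and thallium sulfate stimulus; B-score of peak minus minimum fluorescence over baseline after thallium stimulus; more negative B-score means stronger Kir2.1 block with less thallium influx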
hERG rescue: shields human hERG channel from block by proarrhythmic agents | Q12809 | CHO-hERG, FluxOR thallium flux, dofetilide IC70 present | 310,000 tested, 0.51% active | AID 1511 | activation (rescue from dofetilide block), less the hit threshold, % at 10 µM;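 active = activation above the mean of controls blocked by dofetilide plus 5 SD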;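 also: thallium influx through hERG after potassium depolarization seen as dye fluorescence rise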
KCNQ1 inh: inhibitors of human KCNQ1 potassium channel | P51787 | CHO-K1 KCNQ1, FluxOR thallium flux fluorescence; hits give high values | B-score at 10 µM | 310,000 tested, 1.3% active;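 active = compounds whose thallium flux B-score, printed positive for inhibition, exceeds three library SD while starting fluorescence stays within three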;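 also: channel opened by potassium depolarization with thallium stimulus after 20 min compound exposure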
KCNK9 inh: human KCNK9 channel inhibition | Q9NPC2 | B-score at 10 µM | AID 488922 | HEK293 KCNK9, FluxOR thallium flux fluorescence; hits give low values | 310,000 tested, 1.2% active;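 active = ratio B-score over 3 SD below the library mean, with starting fluorescence within 5 SD of its mean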;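 also: negative B-score means less thallium flux so channel inhibition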
Target sequence (Q9NPC2 whole entry, looked up): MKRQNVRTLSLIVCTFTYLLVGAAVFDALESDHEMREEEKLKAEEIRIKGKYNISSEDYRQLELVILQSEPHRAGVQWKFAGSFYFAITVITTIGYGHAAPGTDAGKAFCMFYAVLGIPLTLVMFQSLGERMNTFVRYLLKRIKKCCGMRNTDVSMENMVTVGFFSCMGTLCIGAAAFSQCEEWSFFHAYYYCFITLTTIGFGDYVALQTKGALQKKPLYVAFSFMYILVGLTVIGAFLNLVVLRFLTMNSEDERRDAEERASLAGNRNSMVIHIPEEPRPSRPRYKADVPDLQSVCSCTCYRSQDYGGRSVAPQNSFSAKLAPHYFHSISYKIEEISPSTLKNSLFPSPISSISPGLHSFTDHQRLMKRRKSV
KCNK3 block: human KCNK3 channel inhibition, primary screen. B-score at 10 µM. O14649. 340,000 tested, 0.84% active. CHO-KCNK3 thallium flux, FluxOR fluorescence; hits give low values;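 active = B-score under library mean minus 4 SD, starting fluorescence ratio at most library mean plus 5 SD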;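 also: more negative B-score means stronger inhibition of thallium flux through KCNK3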
Target sequence (O14649 whole entry, looked up): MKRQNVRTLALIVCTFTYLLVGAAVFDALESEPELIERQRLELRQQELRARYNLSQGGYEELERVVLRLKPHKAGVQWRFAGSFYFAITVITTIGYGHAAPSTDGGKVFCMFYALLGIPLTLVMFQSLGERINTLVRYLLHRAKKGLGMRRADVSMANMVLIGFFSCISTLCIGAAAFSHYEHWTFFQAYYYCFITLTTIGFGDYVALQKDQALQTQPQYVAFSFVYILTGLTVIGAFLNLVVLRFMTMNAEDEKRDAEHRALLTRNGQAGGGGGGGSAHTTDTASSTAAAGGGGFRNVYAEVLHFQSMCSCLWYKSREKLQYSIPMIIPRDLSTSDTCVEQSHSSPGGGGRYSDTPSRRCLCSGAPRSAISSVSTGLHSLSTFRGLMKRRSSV
KCNK9 inh conf: confirmation of human KCNK9 potassium channel inhibitors; shares compounds with KCNK9 inh; HEK293 KCNK9 cells, FluxOR thallium flux fluorescence; inhibition, % at 10 µM; 4,900 tested, 43% active;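 active = thallium signal inhibited by more than 5 SD of the compound-free buffer control wells, on both duplicate plates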
Kir21 sel: tests whether KCNK9 modulators also affect mouse Kir2.1 | shares compounds with KCNK9 inh | Kir2.1 cells, FluxOR thallium flux fluorescence | inhibition, % at 10 µM | 4,900 tested, 4% active | AID 492993;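 active = thallium signal drop more than 5 SD beyond the mean of the no-compound control wells, seen in both duplicate plates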;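 also: signal is fluorescence rise after thallium addition divided by baseline fluorescence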
HEK293 Tl ctr: second counter-screen for KCNK9 modulators: effect in non-induced cells; 4,900 tested, 40% active; inhibition, % at 10 µM; AID 492997; shares compounds with KCNK9 inh; non-induced KCNK9-HEK293, FluxOR thallium flux;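 active = thallium signal drop beyond 5 SD of the untreated control mean, on both duplicate plates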
Numbers stand for hits. Only some compounds are listed: those with a hit (about 3.7% of all), similar ones and a draw of the others.

What do the screens show for `Cc1ccc(NC2CCCN(C(=O)C3CCCCC3)C2)cc1C` (stereo not given)?
KCNQ1 pot: inactive; Kir21 inh: inactive; hERG rescue: inactive; KCNQ1 inh: inactive; KCNK9 inh: inactive; KCNK3 block: inactive; KCNK9 inh conf: inactive; Kir21 sel: inactive; HEK293 Tl ctr: inactive

How did CCOc1ccc2cc(S(=O)(=O)n3ccnc3C)ccc2c1 do in these assays?
KCNQ1 pot: inactive; Kir21 inh: inactive; hERG rescue: inactive; KCNQ1 inh: inactive; KCNK9 inh: inactive; KCNK3 block: inactive

What do the screens show for `COc1cccc(C(=O)/C=C/c2ccc(N3CCCCC3)c([N+](=O)[O-])c2)c1`?
KCNQ1 pot: inactive; Kir21 inh: inactive; hERG rescue: inactive; KCNQ1 inh: inactive; KCNK9 inh: -8.3; KCNK3 block: inactive; KCNK9 inh conf: 36%; Kir21 sel: inactive; HEK293 Tl ctr: 35%

How did Cc1cc(NC(=O)CCC(=O)N(CC(=O)NC2CCCC2)c2ccc(Cl)cc2)no1 do in these assays?
KCNQ1 pot: inactive; Kir21 inh: inactive; hERG rescue: inactive; KCNQ1 inh: inactive; KCNK9 inh: inactive; KCNK3 block: inactive

What do the screens show for `CCOc1ccccc1C1N=C(c2ccc(OC)cc2)CC(c2ccccc2O)N1` (stereo not given)?
KCNQ1 pot: inactive; Kir21 inh: inactive; hERG rescue: inactive; KCNQ1 inh: inactive; KCNK9 inh: inactive; KCNK3 block: inactive; KCNK9 inh conf: inactive; Kir21 sel: inactive; HEK293 Tl ctr: inactive

Results for CCOCCCN(C)C1CCN(C(=O)c2oc3ccccc3c2NC(=O)Cc2ccc(F)cc2)CC1 ?
KCNQ1 pot: inactive; Kir21 inh: inactive; hERG rescue: inactive; KCNQ1 inh: inactive; KCNK9 inh: inactive; KCNK3 block: inactive

What do the screens show for `COc1cccc(NC(=O)Nc2ccncc2)c1`?
KCNQ1 pot: inactive; Kir21 inh: inactive; hERG rescue: inactive; KCNQ1 inh: inactive; KCNK9 inh: inactive; KCNK3 block: inactive

What do the screens show for `COc1ccc(NC(=O)CN2CCN(c3c(C)cccc3C)CC2)cc1`?
KCNQ1 pot: inactive; Kir21 inh: inactive; hERG rescue: inactive; KCNQ1 inh: inactive; KCNK9 inh: inactive; KCNK3 block: inactive; KCNK9 inh conf: inactive; Kir21 sel: inactive; HEK293 Tl ctr: inactive

What do the screens show for `Cc1cccc(N2CCN(C(=O)C3(S(=O)(=O)c4ccc(Cl)cc4)CC3)CC2)c1C`?
KCNQ1 pot: inactive; Kir21 inh: inactive; hERG rescue: inactive; KCNQ1 inh: inactive; KCNK9 inh: inactive; KCNK3 block: inactive

Results for O=C(NCCC1CCCCN1S(=O)(=O)c1ccccc1)C(=O)NC1CC1 (stereo not given) ?
KCNQ1 pot: inactive; Kir21 inh: inactive; hERG rescue: inactive; KCNQ1 inh: inactive; KCNK9 inh: inactive; KCNK3 block: inactive

How did O=C(N/N=C/c1ccccn1)c1cc(-c2ccc3ccccc3c2)n[nH]1 do in these assays?
KCNQ1 pot: inactive; Kir21 inh: inactive; hERG rescue: inactive; KCNQ1 inh: inactive; KCNK9 inh: -12.8; KCNK3 block: inactive; KCNK9 inh conf: 45.0%; Kir21 sel: inactive; HEK293 Tl ctr: 31.0%

How did CCOC(=O)c1c(NC(=O)C(C)Sc2cn(C)c3ccccc23)sc2c1CCC2 (stereo not given) do in these assays?
KCNQ1 pot: inactive; Kir21 inh: inactive; hERG rescue: inactive; KCNQ1 inh: inactive; KCNK9 inh: inactive; KCNK3 block: inactive; KCNK9 inh conf: inactive; Kir21 sel: inactive; HEK293 Tl ctr: inactive

What do the screens show for `COc1ccc(-c2noc(CN3CCC(Cc4ccccc4)CC3)n2)cc1`?
KCNQ1 pot: inactive; Kir21 inh: inactive; hERG rescue: inactive; KCNQ1 inh: inactive; KCNK9 inh: inactive; KCNK3 block: inactive; KCNK9 inh conf: inactive; Kir21 sel: inactive; HEK293 Tl ctr: inactive

How did Cc1cc(C)c(C(=O)N2CCCC(Nc3ccc(C)c(C)c3)C2)o1 (stereo not given) do in these assays?
KCNQ1 pot: inactive; Kir21 inh: inactive; hERG rescue: inactive; KCNQ1 inh: inactive; KCNK9 inh: inactive; KCNK3 block: inactive; KCNK9 inh conf: inactive; Kir21 sel: inactive; HEK293 Tl ctr: inactive

What do the screens show for `CCCCCCCOC1(c2ccccc2)OC(=O)c2ccccc21` (stereo not given)?
KCNQ1 pot: inactive; Kir21 inh: inactive; hERG rescue: inactive; KCNQ1 inh: inactive; KCNK9 inh: -16; KCNK3 block: inactive; KCNK9 inh conf: 70%; Kir21 sel: inactive; HEK293 Tl ctr: 48%

What do the screens show for `CC(C)Cn1cnc2c1c(=O)n(CC(=O)NC(=O)NC(C)(C)C)c(=O)n2Cc1ccccc1`?
KCNQ1 pot: inactive; Kir21 inh: inactive; hERG rescue: inactive; KCNQ1 inh: inactive; KCNK9 inh: inactive; KCNK3 block: inactive

Results for Cc1cc(C(=O)CCC(=O)NCC2COc3ccccc3O2)c(C)s1 (stereo not given) ?
KCNQ1 pot: inactive; Kir21 inh: inactive; hERG rescue: inactive; KCNQ1 inh: inactive; KCNK9 inh: inactive; KCNK3 block: inactive

Results for COc1ccc(NC(=O)CSc2nnc(C3CCCCC3)n2-c2ccccc2)cc1 ?
KCNQ1 pot: inactive; Kir21 inh: inactive; hERG rescue: inactive; KCNQ1 inh: inactive; KCNK9 inh: inactive; KCNK3 block: inactive; KCNK9 inh conf: inactive; Kir21 sel: inactive; HEK293 Tl ctr: inactive

Results for CC(=O)Nc1ccccc1N(C)S(=O)(=O)c1ccc(C)cc1 ?
KCNQ1 pot: inactive; Kir21 inh: inactive; hERG rescue: inactive; KCNQ1 inh: inactive; KCNK9 inh: -8.3; KCNK3 block: inactive; KCNK9 inh conf: inactive; Kir21 sel: inactive; HEK293 Tl ctr: inactive

What do the screens show for `COc1ccccc1/C=C(/C(=O)OCC(=O)Nc1ccccc1C(C)C)c1ccccc1`?
KCNQ1 pot: inactive; Kir21 inh: inactive; hERG rescue: inactive; KCNQ1 inh: inactive; KCNK9 inh: -9.5; KCNK3 block: inactive; KCNK9 inh conf: 51%; Kir21 sel: inactive; HEK293 Tl ctr: 39%

How did COc1ccc(NC(=S)N(CCc2c(C)[nH]c3ccc(C)cc23)Cc2cccs2)cc1 do in these assays?
KCNQ1 pot: inactive; Kir21 inh: inactive; hERG rescue: inactive; KCNQ1 inh: inactive; KCNK9 inh: -9.6; KCNK3 block: inactive; KCNK9 inh conf: inactive; Kir21 sel: inactive; HEK293 Tl ctr: 29%

Results for Cc1cccc(OCC(=O)NC2CCCc3ccccc32)c1C (stereo not given) ?
KCNQ1 pot: inactive; Kir21 inh: inactive; hERG rescue: inactive; KCNQ1 inh: inactive; KCNK9 inh: inactive; KCNK3 block: inactive

Results for O=C(O)c1ccc(Cl)c(S(=O)(=O)N(Cc2ccccc2)c2ccc(Cl)cc2)c1 ?
KCNQ1 pot: inactive; Kir21 inh: inactive; hERG rescue: inactive; KCNQ1 inh: inactive; KCNK9 inh: inactive; KCNK3 block: inactive; KCNK9 inh conf: inactive; Kir21 sel: inactive; HEK293 Tl ctr: inactive

What do the screens show for `CC(=O)Nc1cccc(NC(=O)c2cccc(S(=O)(=O)N3CCN(Cc4ccccc4)CC3)c2)c1`?
KCNQ1 pot: inactive; Kir21 inh: inactive; hERG rescue: inactive; KCNQ1 inh: inactive; KCNK9 inh: inactive; KCNK3 block: inactive
